Laboratory results taken from ChEMBL document CHEMBL4842330, “New nimesulide derivatives with amide/sulfonamide moieties: Selective COX-2 inhibition and antitumor effects” (Eur J Med Chem, 2021).
Activity calls are given as the source filed them. The calls are words filed in the database; no cut-off is given here.

Key:
[1] = system: MCF7; assay: Cytotoxicity against human MCF7 cells assessed as cell viability at 100 uM after 48 hrs by MTT assay relative to control; assay type: functional; conditions: read-out: Activity
Method in brief: (§1)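 Cells in exponential growth were seeded at 5 × 10⁴ cells/mL, held 24 h at 37 °C, then exposed to compound for 48 h. MTT was added to 1 mg/mL final for 2 h. Formazan was dissolved in DMSO and read at 570 nm, with 620 nm background subtraction. Final DMSO ≤1.0%; viability reported as percentage of control.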

[2] = system: PC-3; assay: Cytotoxicity against human PC-3 cells assessed as cell viability at 100 uM after 48 hrs by MTT assay relative to control; assay type: functional; conditions: read-out: Activity; method in brief: as §1
[3] = system: HT-29; assay: Cytotoxicity against human HT-29 cells assessed as cell viability at 100 uM after 48 hrs by MTT assay relative to control; assay type: functional; conditions: read-out: Activity; method in brief: as §1
[4] = system: HT-29; assay: Cytotoxicity against human HT-29 cells assessed as inhibition of cell growth after 48 hrs by SRB assay; assay type: functional, cell-based; conditions: HT-29, 48 h
Method in brief: (§2)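 Cells seeded at 5 × 10⁴ cells/mL were held 24 h, then treated 48 h across final concentrations of 0–200 µM. They were fixed with 10% TCA for 1 h at 4 °C and stained with 0.04% SRB for 30 min. Bound dye was washed with 1% acetic acid, solubilised in 10 mM Tris base (pH 10.5) and read at 565 nm. IC50 derived from concentration–response curves.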

[5] = system: PC-3; assay: Cytotoxicity against human PC-3 cells assessed as inhibition of cell growth after 48 hrs by SRB assay; assay type: functional, cell-based; conditions: PC-3, 48 h; method in brief: as §2
[6] = system: MCF7; assay: Cytotoxicity against human MCF7 cells assessed as inhibition of cell growth after 48 hrs by SRB assay; assay type: functional, cell-based; conditions: MCF7, 48 h; method in brief: as §2
[7] = system: HUVEC; assay: Cytotoxicity against human HUVEC cells assessed as inhibition of cell growth after 48 hrs by SRB assay; assay type: cell-based; method in brief: as §2
[8] = system: MCF7; assay: Inhibition of colony formation in human MCF7 cells assessed as decrease in colonies incubated for 14 days by crystal violet staining based clonogenic assay; assay type: functional, cell-based; conditions: time 14.0 day
Method in brief: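 MCF-7 cells seeded at 5 × 10² per well were allowed to attach for 24 h. Compound was then applied at increasing concentrations, with medium and compound renewed every 2 days for 14 days. Colonies were fixed in 75% methanol/25% acetic acid for 30 min, stained with 0.5% crystal violet for 30 min, and counted.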

[9] = system: MCF7; assay: Induction of apoptosis in human MCF7 cells assessed as upregulation of BAX protein expression measured after 24 hrs by Western blot analysis; assay type: functional, cell-based
Method in brief: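 MCF-7 cells seeded at 1 × 10⁶ cells/mL were exposed to compound for 24 h and lysed in RIPA buffer. Lysates were quantified by BCA, equally loaded, and run on a 12% SDS gel with 4% stacking gel. Blots were probed at 4 °C for BAX, BCL-2 and β-actin, then with HRP secondary, and detected by chemiluminescence. Band densitometry reported as relative change versus control.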

[10] = system: MCF7; assay: Induction of apoptosis in human MCF7 cells assessed as increase in BAX/Bcl-2 ratio at 10 to 25 uM measured after 24 hrs by Western blot analysis; conditions: dose 10-25 µM
[11] = system: MCF7; assay: Induction of apoptosis in human MCF7 cells assessed as downregulation of Bcl-2 protein expression at 10 to 25 uM measured after 24 hrs by Western blot analysis; conditions: dose 10-25 µM
[12] = target: COX-1 (Prostaglandin G/H synthase 1) (Homo sapiens, UniProt P23219); assay: Inhibition of human recombinant COX-1 at 10 uM using arachidonic acid as substrate preincubated for 10 mins followed by substrate addition relative to control; conditions: recombinant COX-1, probe arachidonic acid
[13] = system: THP-1; assay: Antiinflammatory activity in LPS-stimulated human THP-1 cells assessed as suppression of PGE2 release at 50 uM incubated for 24 hrs by ELISA relative to control; assay type: functional
Method in brief: (§3)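 THP-1 monocytes were differentiated with PMA (10 ng/mL, 24 h) and rested 24 h PMA-free. They were then given compound alongside 1 µg/mL LPS for 24 h. PGE₂ in supernatants was measured by ELISA and normalised to the BCA total protein of viable cells. Final DMSO ≤1.0%; at least three independent biological replicates.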

[14] = system: THP-1; assay: Antiinflammatory activity in LPS-stimulated human THP-1 cells assessed as suppression of PGE2 release at 100 uM incubated for 24 hrs by ELISA relative to control; assay type: functional; method in brief: as §3
[15] = system: THP-1; assay: Antiinflammatory activity in LPS-stimulated human THP-1 cells assessed as suppression of COX-2 mRNA expression at 50 uM incubated for 24 hrs by ELISA relative to control; assay type: functional; conditions: in the assay text read “by qPCR” for “by ELISA”
Method in brief: (§4)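 THP-1 monocytes plated at 1 × 10⁶ cells/mL, differentiated with 10 ng/mL PMA for 24 h, then rested 24 h in PMA-free medium. Cells were treated with compound and LPS stimulation. COX mRNA was quantified by qPCR with TaqMan probes against β-actin as housekeeping gene. Compound stocks in DMSO, final DMSO ≤1.0%.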

[16] = system: THP-1; assay: Antiinflammatory activity in LPS-stimulated human THP-1 cells assessed as suppression of COX-2 mRNA expression at 100 uM incubated for 24 hrs by ELISA relative to control; assay type: functional; conditions: in the assay text read “by qPCR” for “by ELISA”; method in brief: as §4
[17] = system: RAW264.7; assay: Inhibition of LPS-induced NO release in mouse RAW264.7 cells at 20 uM when treated with compound and LPS simultaneously measured after 24 hrs by Griess reagent based assay relative to control; assay type: functional
Method in brief: (§5)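 RAW264.7 cells were plated at 4 × 10⁵ cells/mL in phenol-free medium and left 24 h. They then received compound together with LPS (1 µg/mL) for 24 h. Nitrite in supernatants was measured by the Griess reaction and normalised to BCA total protein of viable cells. 1400W at 20 µM served as positive control.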

[18] = Inhibition of LPS-induced IL-1 beta mRNA expression in mouse RAW264.7 cells at 20 uM by RT-qPCR analysis relative to control; assay type: functional
Method in brief: (§6)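 RAW264.7 cells were kept in high-glucose DMEM with 10% FBS. They were treated with compound alongside LPS stimulation. iNOS, TNF-α and IL-1β mRNA were quantified by qPCR using TaqMan probes, with β-actin as housekeeping gene, and expressed relative to LPS control. Final DMSO ≤1.0%.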

[19] = Inhibition of LPS-induced IL-1 beta mRNA expression in mouse RAW264.7 cells at 50 uM by RT-qPCR analysis relative to control; assay type: functional; method in brief: as §6
[20] = Inhibition of LPS-induced TNF alpha mRNA expression in mouse RAW264.7 cells at 20 uM by RT-qPCR analysis relative to control; assay type: functional; method in brief: as §6
[21] = Inhibition of LPS-induced TNF alpha mRNA expression in mouse RAW264.7 cells at 50 uM by RT-qPCR analysis relative to control; assay type: functional; method in brief: as §6
[22] = system: RAW264.7; assay: Inhibition of LPS-induced NO release in mouse RAW264.7 cells at 50 uM when treated with compound and LPS simultaneously measured after 24 hrs by Griess reagent based assay relative to control; assay type: functional; method in brief: as §5
[23] = target: T1, Prostaglandin G/H synthase 2 (Homo sapiens) (UniProt P35354); assay: Inhibition of human recombinant COX-2 at 1 uM using arachidonic acid as substrate preincubated for 10 mins followed by substrate addition relative to control
T1 sequence (whole entry): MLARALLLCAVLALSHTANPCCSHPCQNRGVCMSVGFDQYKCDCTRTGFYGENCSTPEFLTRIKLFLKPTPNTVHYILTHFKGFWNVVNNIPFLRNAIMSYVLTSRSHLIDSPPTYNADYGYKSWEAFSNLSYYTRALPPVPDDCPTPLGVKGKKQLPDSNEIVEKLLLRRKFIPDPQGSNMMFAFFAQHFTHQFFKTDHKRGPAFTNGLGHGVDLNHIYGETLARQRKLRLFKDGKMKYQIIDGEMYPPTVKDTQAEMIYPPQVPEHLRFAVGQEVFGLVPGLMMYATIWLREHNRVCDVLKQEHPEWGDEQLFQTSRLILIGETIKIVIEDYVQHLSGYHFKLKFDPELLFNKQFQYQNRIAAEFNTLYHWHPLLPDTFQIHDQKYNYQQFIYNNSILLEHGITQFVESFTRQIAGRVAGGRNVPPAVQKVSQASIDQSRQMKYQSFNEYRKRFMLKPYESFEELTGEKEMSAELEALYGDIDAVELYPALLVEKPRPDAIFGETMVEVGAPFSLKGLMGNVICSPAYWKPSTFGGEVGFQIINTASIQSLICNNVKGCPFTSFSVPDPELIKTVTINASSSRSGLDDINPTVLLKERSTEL

Sequence of COX-1 (Prostaglandin G/H synthase 1) (P23219 whole entry): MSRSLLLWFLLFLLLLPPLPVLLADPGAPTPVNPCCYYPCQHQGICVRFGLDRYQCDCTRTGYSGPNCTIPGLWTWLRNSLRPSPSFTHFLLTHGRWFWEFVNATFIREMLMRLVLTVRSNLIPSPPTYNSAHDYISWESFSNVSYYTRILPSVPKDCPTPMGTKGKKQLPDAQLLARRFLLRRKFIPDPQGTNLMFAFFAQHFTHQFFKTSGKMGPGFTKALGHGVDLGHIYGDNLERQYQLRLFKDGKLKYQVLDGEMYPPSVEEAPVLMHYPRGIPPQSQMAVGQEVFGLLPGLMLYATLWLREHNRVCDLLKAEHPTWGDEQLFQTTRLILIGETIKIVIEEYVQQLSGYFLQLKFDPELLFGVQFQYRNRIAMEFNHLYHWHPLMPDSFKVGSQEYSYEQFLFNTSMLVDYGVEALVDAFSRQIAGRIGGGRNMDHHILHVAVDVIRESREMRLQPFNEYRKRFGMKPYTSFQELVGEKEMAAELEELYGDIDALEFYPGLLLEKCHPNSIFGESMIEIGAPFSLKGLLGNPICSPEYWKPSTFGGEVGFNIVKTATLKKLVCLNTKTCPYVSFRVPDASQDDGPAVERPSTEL

Compound | viability at 100 µM [1] | viability at 100 µM [2] | viability at 100 µM [3] | further results
COc1ccc(S(=O)(=O)Nc2ccc(NS(C)(=O)=O)c(OC(C)C)c2)cc1 | 130% | 68.6% | 102% | –
CCOc1cc(NS(=O)(=O)c2cccc([N+](=O)[O-])c2)ccc1NS(C)(=O)=O | 127% | 75.5% | 116% | –
CC(C)Oc1cc(NS(=O)(=O)c2ccc(F)cc2)ccc1NS(C)(=O)=O | 130% | 75.5% | 92.9% | –
COc1ccc(C(=O)Nc2ccc(NS(C)(=O)=O)c(OC(C)C)c2)c([N+](=O)[O-])c1 | 63.5% | 94.2% | 111% | –
CCOc1cc(NC(=O)c2cccc([N+](=O)[O-])c2)ccc1NS(C)(=O)=O | 90.8% | 90.2% | 70.4% | –
CCOc1cc(NC(=O)c2ccccc2[N+](=O)[O-])ccc1NS(C)(=O)=O | 122% | 100% | 112% | –
CCOc1cc(NC(=O)c2ccc(F)cc2)ccc1NS(C)(=O)=O | 64.4% | 90% | 80.1% | –
COc1ccc(C(=O)Nc2ccc(NS(C)(=O)=O)c(OC(C)C)c2)cc1 | 153% | 65.8% | 67.9% | –
CC(C)Oc1cc(NS(=O)(=O)c2ccc([N+](=O)[O-])cc2)ccc1NS(C)(=O)=O | 57.9% | 91.4% | 75.4% | –
CS(=O)(=O)Nc1ccc(NC(=O)c2ccc(C(N)=O)cc2)cc1Oc1ccccc1 | 53.1% | 88.7% | 64.4% | –
CCOc1cc(NS(=O)(=O)c2ccccc2[N+](=O)[O-])ccc1NS(C)(=O)=O | 139% | 77.9% | 133% | –
CS(=O)(=O)Nc1ccc(NC(=O)c2ccc(F)cc2)cc1Oc1ccccc1 | 22.2% | 24.8% | 33.1% | IC50 [4]: 9.24 µM; IC50 [5]: > 100 µM; IC50 [6]: 11.3 µM; IC50 [7]: > 200 µM; inhibition [8]: Dose-Dependent Effect; Activity [9]: Dose-Dependent Effect; Activity [10]: Active; Activity [11]: Active
CCOc1cc(NS(=O)(=O)c2ccc([N+](=O)[O-])cc2)ccc1NS(C)(=O)=O | 119% | 65.7% | 118% | inhibition at 10 µM [12]: 21%; Activity [13]: 77%; Activity [14]: 44%; Activity [15]: 47%; Activity [16]: 60%; inhibition at 20 µM [17]: 40.7%; inhibition at 20 µM [18]: 39%; inhibition at 50 µM [19]: 22%; inhibition at 20 µM [20]: 46%; inhibition at 50 µM [21]: 22%; inhibition at 50 µM [22]: 68%; inhibition [23]: 88%
CCOc1cc(NC(=O)c2ccc([N+](=O)[O-])cc2)ccc1NS(C)(=O)=O | 116% | 84.8% | 114% | –
COc1cccc2c1C(=O)c1c(O)c3c(c(O)c1C2=O)C[C@@](O)(C(=O)CO)C[C@@H]3O[C@H]1C[C@H](N)[C@H](O)[C@H](C)O1 [DOXORUBICIN] | 14.1% | 11.8% | 21% | IC50 [4]: 0.15 µM; IC50 [5]: 16.9 µM; IC50 [6]: 0.16 µM; IC50 [7]: 0.1 µM
CC(C)Oc1cc(NC(=O)c2ccc([N+](=O)[O-])cc2)ccc1NS(C)(=O)=O | 101% | 81% | 124% | –
CC(C)Oc1cc(NC(=O)c2ccc(C(N)=O)cc2)ccc1NS(C)(=O)=O | 61.9% | 49.8% | 79.4% | –
